# Data from ChEMBL document CHEMBL1128369, “Haloanilino derivatives of pyrimidines, purines, and purine nucleoside analogs: synthesis and activity against human cytomegalovirus” (J Med Chem, 1995).
# What was measured:
# HEL [1] = experiment: Inhibition of human CMV DNA synthesis in CMV-infected HEL cells.; format: functional, cell-based
# How it was run: (§1)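 Dot-blot hybridization. HEL cells in MEM + 10% FCS infected with HCMV AD169 at about 1 pfu/cell for 60–90 min. Medium replaced by 3-fold drug dilutions (4–6 concentrations, duplicate wells) or DMSO. Incubated 48–96 h at 37 °C, 5% CO2. SDS/pronase lysates spotted on nitrocellulose, hybridized with 32P-labeled cloned viral DNA probe and counted. IC50 is 50% inhibition of viral DNA.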
# HEL [2] = experiment: Inhibition against DNA of uninfected HEL cells by incorporation of [3H]TdR.; format: functional, cell-based; conditions: Homo sapiens
# How it was run: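 About 1/3 confluent uninfected HEL monolayers in DMEM + 10% FCS, preincubated 24 h at 37 °C. Serial compound dilutions in DMSO (or DMSO alone) added to duplicate wells with [3H]thymidine 1 μCi/mL for 24 h. Cells lysed with 0.4 M NaOH, then 5% TCA precipitate collected on filters and counted. IC50 is 50% inhibition of incorporation.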
# HEL [3] = experiment: Inhibitory activity against HCMV DNA synthesis in virus infected cells; format: functional, cell-based; conditions: Homo sapiens; how it was run: as §1
# HEL [4] = experiment: Concentration that inhibits HCMV yield by 90% relative to control cultures without drugs; format: functional; conditions: Homo sapiens
# How it was run: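 HCMV AD169 infected HEL cells in 96-well plates at 0.1 pfu/cell for 30 min, washed twice, then given compound dilutions or DMSO diluent. Incubated 7 days at 37 °C. Cells scraped and sonicated. Progeny titered by end-dilution, in triplicate, 3- or 5-fold serial dilutions on fresh HEL cells, read after 14 days as the highest dilution with enumerable plaques.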
# Nucleic Acid = experiment: Inhibitory activity against HCMV DNA polymerase in virus infected cells; format: functional, cell-based, Human betaherpesvirus 5
# How it was run: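 HCMV DNA polymerase partially purified from HEL cells infected with AD169 (MOI 2, 3 days) by phosphocellulose and DEAE-cellulose chromatography. Assay buffer was 40 mM Tris-HCl pH 7.8 with 8 mM MgCl2, 100 mM KCl, 4 mM 2-mercaptoethanol, 0.1 mM dATP/dGTP/dCTP/[3H]dTTP and activated calf thymus DNA. Incubated 60 min at 37 °C; acid-precipitable counts measured. IC50 is the mean of duplicate experiments.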
IC50 (HEL [1]),IC50 (HEL [3]),IC90 (HEL [4]),IC50 (Nucleic Acid),Compound,IC50 (HEL [2])
15.2 µM,,,,OCCOCn1cnc2c(O)nc(Nc3cc(Cl)cc(Cl)c3)nc21,14 µM
25 µM,25 µM,69 µM,65 µM,Oc1cc(Nc2cc(Cl)cc(Cl)c2)nc(O)n1,100 µM
12.5 µM,,,,OCCOCn1cnc2c(Cl)nc(Nc3cc(Cl)cc(Cl)c3)nc21,14.4 µM
115 µM,,,,Nc1nc(O)cc(Nc2ccc(F)c(F)c2)n1,> 200 µM
> 200 µM,,,,Oc1cc(Nc2ccc(Cl)c(F)c2)nc(O)n1,> 200 µM
28 µM,28 µM,91 µM,175 µM,Nc1nc(O)cc(Nc2cc(Cl)cc(Cl)c2)n1,95 µM
15.1 µM,,,,OC[C@H]1O[C@@H](n2cnc3c(O)nc(Nc4cc(Cl)cc(Cl)c4)nc32)C[C@@H]1O,13 µM
7.9 µM,,,,OC[C@H]1O[C@@H](n2cnc3c(Cl)nc(Nc4cc(Cl)cc(Cl)c4)nc32)C[C@@H]1O,3.4 µM
8.6 µM,,,,Nc1nc(Nc2cc(Cl)cc(Cl)c2)nc2c1ncn2[C@H]1C[C@H](O)[C@@H](CO)O1,0.5 µM
70 µM,,,,Nc1nc(O)cc(Nc2ccc(Cl)c(F)c2)n1,165 µM
63 µM,,,,Nc1nc(O)cc(Nc2cc(F)cc(F)c2)n1,> 200 µM
47.9 µM,,,,Nc1nc(Nc2cc(Cl)cc(Cl)c2)nc2c1ncn2COC(CO)CO,5 µM
> 200 µM,,,,Oc1cc(Nc2cc(F)cc(F)c2)nc(O)n1,> 200 µM
45 µM,,,,OCC(CO)OCn1cnc2c(O)nc(Nc3cc(Cl)cc(Cl)c3)nc21,41.7 µM
20 µM,,,,Nc1nc(O)cc(Nc2ccc(F)c(Cl)c2)n1,110 µM
8 µM,8 µM,16.8 µM,250 µM,Nc1[nH]c(Nc2cc(Cl)cc(Cl)c2)nc2ncnc1-2,40 µM
12 µM,12 µM,,330 µM,Oc1[nH]c(Nc2ccc(Cl)c(Cl)c2)nc2ncnc1-2,60 µM
7.9 µM,,,,Nc1nc(Nc2cc(Cl)cc(Cl)c2)nc2c1ncn2COCCO,1.4 µM
> 200 µM,,,,Oc1cc(Nc2cc(F)cc(Cl)c2)nc(O)n1,> 200 µM
40 µM,40 µM,,45 µM,Oc1cc(Nc2ccc(Cl)c(Cl)c2)nc(O)n1,> 200 µM
> 200 µM,,,,Nc1nc(O)cc(Nc2cc(F)cc(Cl)c2)n1,> 200 µM
4.7 µM,,18 µM,,Nc1nc(Cl)cc(Nc2cc(Cl)cc(Cl)c2)n1,32 µM
33 µM,33 µM,56 µM,140 µM,Oc1[nH]c(Nc2cc(Cl)cc(Cl)c2)nc2ncnc1-2,400 µM
5 µM,,,,Nc1[nH]c(Nc2ccc(Cl)c(Cl)c2)nc2ncnc1-2,3.4 µM
9.1 µM,9.1 µM,8.7 µM,150 µM,Nc1nc(Cl)cc(Nc2ccc(Cl)c(Cl)c2)n1,31 µM
25 µM,25 µM,,360 µM,Nc1nc(O)cc(Nc2ccc(Cl)c(Cl)c2)n1,32 µM
140 µM,,,,Oc1cc(Nc2ccc(F)c(Cl)c2)nc(O)n1,> 200 µM
> 200 µM,,,,Oc1cc(Nc2ccc(F)c(F)c2)nc(O)n1,> 200 µM
0.5 µM,,2.1 µM,,Nc1nc2c(ncn2COC(CO)CO)c(=O)[nH]1 [GANCICLOVIR],7 µM

Compound,IC50 (HEL [1]),IC50 (HEL [3]),IC90 (HEL [4]),IC50 (Nucleic Acid),IC50 (HEL [2])
O=C(O)P(=O)(O)O [FOSCARNET SODIUM],15.5 µM,,,,
